The source of these data is ChEMBL document CHEMBL2407024, “Antimicrobial activity of imidazo[1,5-a]quinoxaline derivatives with pyridinium moiety” (Eur J Med Chem, 2013).

Each structure is given as a SMILES string. In brackets after ≈: the same amount, converted by molar mass. Non-standard residues stand in square brackets, D forms with d. Residues, ends and D or L forms follow the SMILES beside them. Orn = NCCC[C@H](N)C(=O)O

Series [1] concerns Aspergillus niger. The experiment in a line: Antifungal activity against Aspergillus niger BKMF-1119 measured every 24 hrs for 14 days by conventional dilution method. Type of series: functional. The essentials: (§1)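 Dilution assay in Sabouraud dextrose broth, inoculum 2 × 10^3–4 cfu/ml. MIC is the lowest concentration with no visible growth after 14 days of incubation. Run alongside a positive growth control and standard drug controls. Tests in duplicate, repeated twice.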

In series [2] the test system is Escherichia coli. The experiment in a line: Antibacterial activity against Escherichia coli F-50 measured every 24 hrs for 5 days by conventional dilution method. Type of series: functional. In a few lines: (§2)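 Broth dilution in nutrient broth, inoculum 3 × 10⁵ cfu/ml. MIC is the lowest concentration showing no growth, read visually every 24 h over 5 days. Run alongside a positive growth control and standard drug controls. Tests in duplicate, repeated twice.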

In series [3] the test system is Candida albicans. As to the kind of experiment: Antifungal activity against Candida albicans 885-653 measured every 24 hrs for 14 days by conventional dilution method. Type of series: functional. In a few lines: as §1
Series [4] has as its system Trichophyton mentagrophytes. As to the kind of experiment: Antifungal activity against Trichophyton mentagrophytes measured every 24 hrs for 14 days by conventional dilution method. Type of series: functional. The essentials:
as §1

The subject of series [5] is Pseudomonas aeruginosa. As to the kind of experiment: Antibacterial activity against Pseudomonas aeruginosa 9027 measured every 24 hrs for 5 days by conventional dilution method. Type of series: functional. The essentials: as §2
Series [6] deals with Bacillus cereus. As to the kind of experiment: Antibacterial activity against Bacillus cereus 8035 measured every 24 hrs for 5 days by conventional dilution method. Type of series: functional. The essentials:
as §2

In series [7] the test system is Staphylococcus aureus. The experiment in a line: Antibacterial activity against Staphylococcus aureus 209p measured every 24 hrs for 5 days by conventional dilution method. Type of series: functional. The essentials:
as §2

Series [8] can be described thus: Acute toxicity in ip dosed mouse. Type of series: organism-based. Particulars: in vivo. In a few lines: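 Mice; each compound given at 5 dose levels, 10 animals per dose (n = 50 per compound). Animals observed for 72 h; toxicity expressed as average lethal dose (LD50) calculated from mortality across dose groups.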
For series [9], the system named is Escherichia coli. As to the kind of experiment: Bactericidal activity against Escherichia coli F-50 after 4 hrs. Type of series: functional. Particulars: F-50, 4 h. In a few lines:
(§3)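 Tubes contained 1 mL test compound in nutrient agar, 5 to 500 per ml. Bacteria in normal saline broth (3 × 10⁵ cfu/ml, 1 mL) were added and held 4 h, then transferred onto meal-peptone agar plates and incubated at 37 °C. MBC is the dilution giving total cell death.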

The subject of series [10] is Staphylococcus aureus. As to the kind of experiment: Bactericidal activity against Staphylococcus aureus 209p after 4 hrs. Type of series: functional. In a few lines:
as §3

Series [11] has as its system Bacillus cereus. As to the kind of experiment: Bactericidal activity against Bacillus cereus 8035 after 4 hrs. Type of series: functional. Particulars: Bacillus cereus, 8035, 4 h. In a few lines: as §3
The test system of series [12] is Pseudomonas aeruginosa. The experiment in a line: Bactericidal activity against Pseudomonas aeruginosa 9027 after 4 hrs. Type of series: functional. Particulars: Pseudomonas aeruginosa, 9027, 4 h. The essentials:
as §3

Series [13] relates to Trichophyton mentagrophytes. The experiment in a line: Fungicidal activity against Trichophyton mentagrophytes after 6 hrs. Type of series: functional. The essentials: (§4)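 Tubes of test compound (5 to 500 per ml, 1 mL in nutrient agar) with fungi were incubated at 26 °C for 6 h. Inocula were then prepared in Sabouraud dextrose broth and incubated at 26 °C. The fungicidal concentration is the one giving total cell death.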

The subject of series [14] is Candida albicans. The experiment in a line: Fungicidal activity against Candida albicans 885-653 after 6 hrs. Type of series: functional. Particulars: 885-653, 6 h. The essentials:
as §4

In series [15] the test system is Aspergillus niger. As to the kind of experiment: Fungicidal activity against Aspergillus niger BKMF-1119 after 6 hrs. Particulars: BKMF-1119, 6 h. Type of series: functional. In a few lines:
as §4

Usually MIC stands for the lowest concentration found to suppress growth. `Cn1c(=O)c2c(-c3ccccc3)nc(-c3ccc[n+](Cc4ccccc4)c3)n2c2ccccc21.[Cl-]`: the minimum inhibitory concentration (MIC) was over 500 µg/mL in the series with Aspergillus niger [1]; over 500 µg/mL with Escherichia coli [2]; 62.5 µg/mL in the series with Candida albicans [3]; 500 µg/mL in series [4]; over 500 µg/mL in the series on Pseudomonas aeruginosa [5]; 125 µg/mL with Bacillus cereus [6]. The molecule also came in with an MIC in the series with Staphylococcus aureus [7] of 31.3 µg/mL.

As to `O=c1[nH]c2ccccc2n2c(-c3ccc[n+](CCCCCC[n+]4cccc(-c5nc(-c6ccccc6)c6c(=O)[nH]c7ccccc7n56)c4)c3)nc(-c3ccccc3)c12.[Br-].[Br-]`, the MIC (in the series with Aspergillus niger [1]; against Escherichia coli [2]; in the series on Candida albicans [3]; in series [4]; in the series with Pseudomonas aeruginosa [5]; with Bacillus cereus [6]) was over 500 µg/mL throughout. The minimal inhibitory concentration (MIC) in the series with Staphylococcus aureus [7] came out at 500 µg/mL.

Broadly, the LD50 is the dose expected to kill half of the subjects tested. In the case of `CCCCCCCCCn1c(=O)c2c(-c3ccccc3)nc(-c3ccc[n+](Cc4cccc(C[n+]5cccc(-c6nc(-c7ccccc7)c7c(=O)n(CCCCCCCCC)c8ccccc8n67)c5)c4)c3)n2c2ccccc21.[Br-].[Br-]`, the MIC with Aspergillus niger [1] is over 500 µg/mL; in the series with Escherichia coli [2], 500 µg/mL; against Candida albicans [3], 7.8 µg/mL; in series [4], 500 µg/mL; in the series with Pseudomonas aeruginosa [5], over 500 µg/mL; against Bacillus cereus [6], 15.6 µg/mL. In addition, in the series with Staphylococcus aureus [7], the minimum inhibitory concentration (MIC) is 3.9 µg/mL. The LD50 in series [8] amounted to 108 mg/kg.

What is called MBC is the lowest tested concentration that kills the bacteria rather than only halting them. Lower therefore signals greater bactericidal potency. Take `CCn1cc(C(=O)O)c(=O)c2cc(F)c(N3CCNCC3)cc21` [NORFLOXACIN]: the MIC was determined as 1.5 µg/mL (≈ 4.7 µM) against Escherichia coli [2], 3 µg/mL (≈ 9.39 µM) against Pseudomonas aeruginosa [5], 7.8 µg/mL (≈ 24.4 µM) in the series with Bacillus cereus [6] and 2.42 µg/mL (≈ 7.58 µM) in the series on Staphylococcus aureus [7]. The minimum bactericidal concentration (MBC) in the series with Escherichia coli [9] was determined as 5 µg/mL (≈ 15.7 µM); against Staphylococcus aureus [10] it was 5 µg/mL (≈ 15.7 µM); against Bacillus cereus [11] it was 12.5 µg/mL (≈ 39.1 µM); against Pseudomonas aeruginosa [12], 5 µg/mL (≈ 15.7 µM).

As for `CCCCCCn1c(=O)c2c(-c3ccccc3)nc(-c3ccc[n+](CCCCCC)c3)n2c2ccccc21.[I-]`, the minimal inhibitory concentration (MIC) is over 500 µg/mL against Aspergillus niger [1]; 250 µg/mL against Escherichia coli [2]; 15.6 µg/mL in the series with Candida albicans [3]; over 500 µg/mL in [4]; 500 µg/mL in the series with Pseudomonas aeruginosa [5]; 62.5 µg/mL in the series with Bacillus cereus [6]. The same molecule had a minimal inhibitory concentration (MIC) against Staphylococcus aureus [7] of 62.5 µg/mL.

For orientation: MFC means the lowest tested concentration that kills the fungus rather than only halting it. Regarding `Clc1ccccc1C(c1ccccc1)(c1ccccc1)n1ccnc1` [CLOTRIMAZOLE], the MIC is 0.39 µg/mL (≈ 1.13 µM) against Candida albicans [3] and 3.13 µg/mL (≈ 9.08 µM) in series [4]. The figures for the MFC (in series [13]; in the series with Candida albicans [14]) were 3.13 µg/mL (≈ 9.08 µM) and 0.39 µg/mL (≈ 1.13 µM), respectively.

Turning to `O=c1c2c(-c3ccccc3)nc3n2c2ccccc2n1CCCCCCCCCCn1c(=O)c2c(-c4ccccc4)nc(n2c2ccccc21)-c1ccc[n+](c1)Cc1cccc(c1)C[n+]1cccc-3c1.[Br-].[Br-]`, the minimal inhibitory concentration (MIC) against Aspergillus niger [1] was over 500 µg/mL; with Escherichia coli [2], over 500 µg/mL; in the series with Candida albicans [3], 250 µg/mL; in series [4] it was over 500 µg/mL; against Pseudomonas aeruginosa [5], over 500 µg/mL; against Bacillus cereus [6] it was over 500 µg/mL. This molecule gave an MIC in the series with Staphylococcus aureus [7] of 125 µg/mL.

For `O=c1[nH]c2ccccc2n2c(-c3ccc[n+](CCCC[n+]4cccc(-c5nc(-c6ccccc6)c6c(=O)[nH]c7ccccc7n56)c4)c3)nc(-c3ccccc3)c12.[Br-].[Br-]`, the minimal inhibitory concentration (MIC) against Aspergillus niger [1] was over 500 µg/mL; against Escherichia coli [2] it was over 500 µg/mL; in the series on Candida albicans [3], 3.9 µg/mL; in series [4], 250 µg/mL; in the series with Pseudomonas aeruginosa [5], over 500 µg/mL; against Bacillus cereus [6], over 500 µg/mL. Moreover, the minimum inhibitory concentration (MIC) in the series on Staphylococcus aureus [7] is over 500 µg/mL.

Regarding `C[C@@H]1[C@H](O)[C@@H](C)/C=C/C=C/C=C/C=C/C=C/C=C/C=C/[C@H](O[C@@H]2O[C@H](C)[C@@H](O)[C@H](N)[C@@H]2O)C[C@@H]2O[C@](O)(C[C@@H](O)C[C@@H](O)[C@H](O)CC[C@@H](O)C[C@@H](O)CC(=O)O[C@H]1C)C[C@H](O)[C@H]2C(=O)O` [AMPHOTERICIN B], the figures for the MIC (in the series on Aspergillus niger [1]; against Candida albicans [3]; in series [4]) were 20 µg/mL (≈ 21.6 µM), 0.97 µg/mL (≈ 1.05 µM) and 3.13 µg/mL (≈ 3.39 µM), respectively. Also, the minimum fungicidal concentration (MFC) amounted to 250 µg/mL (≈ 271 µM) in series [13], 250 µg/mL (≈ 271 µM) in the series with Aspergillus niger [15] and 50 µg/mL (≈ 54.1 µM) with Candida albicans [14]. Further, the LD50 in series [8] was found to be 27.7 mg/kg.

As for `CC1COc2c(N3CCN(C)CC3)c(F)cc3c(=O)c(C(=O)O)cn1c23` (stereo unspecified) [OFLOXACIN], the MIC was 3.1 µg/mL (≈ 8.58 µM) in the series with Pseudomonas aeruginosa [5], 1.5 µg/mL (≈ 4.15 µM) in the series on Bacillus cereus [6] and 0.97 µg/mL (≈ 2.68 µM) in the series on Staphylococcus aureus [7].

For the molecule `CC(C)C[C@@H]1NC(=O)[C@H](CCCN)NC(=O)[C@H](C(C)C)NC(=O)[C@@H]2CCCN2C(=O)[C@@H](Cc2ccccc2)NC(=O)[C@H](CC(C)C)NC(=O)[C@H](CCCN)NC(=O)[C@H](C(C)C)NC(=O)[C@@H]2CCCN2C(=O)[C@@H](Cc2ccccc2)NC1=O` [GRAMICIDIN S] (cyclo(L[dF]PV[Orn]L[dF]PV[Orn])), the LD50 in series [8] was 26 mg/kg.
